These results are taken from ChEMBL document CHEMBL1132938, “Novel synthetic oleanane and ursane triterpenoids with various enone functionalities in ring A as inhibitors of nitric oxide production in mouse macrophages” (J Med Chem, 2000).

Holding throughout (format): functional
Assay [1] is filed under the species Mus musculus. As to the kind of experiment: 50 percent inhibitory concentration of compound to inhibit nitric oxide production induced by IFN-gamma in mouse macrophages. The procedure, abridged:
(§1)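 Peritoneal macrophages from female CD-1 mice (5-10 weeks old) were harvested 4 days after ip injection of 2 mL 4% thioglycollate. Cells were seeded at 2×10^5/well and incubated 48 h with 20 ng/mL recombinant mouse IFN-γ, with or without compound (DMSO, final ≤0.1%). Compounds were tested over 0.1 pM–1 μM (10-fold) or 0.01–40 μM (4-fold). Nitrite in the supernatant was measured by Griess reagent at 550 nm against a sodium nitrite standard, in triplicate. Values are the average of two experiments.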

For assay [2], the species on record is Mus musculus. As to the kind of experiment: 50 percent inhibitory concentration of compound to inhibit nitric oxide production induced by IFN-gamma in mouse macrophages (Toxic above 1 uM). The procedure, abridged: as §1
The species named for assay [3] is Mus musculus. The assay can be described thus: 50 percent inhibitory concentration of compound to inhibit nitric oxide production induced by IFN-gamma in mouse macrophages (Not active below 1 uM). The procedure, abridged: as §1
Assay [4] is filed under the species Mus musculus. The assay can be described thus: (§2) Percent inhibition of nitric oxide production induced by IFN-uM concentration. Set-up: concentration or dose not given beside the values.
The species named for assay [5] is Mus musculus. As to the kind of experiment: 50 percent inhibitory concentration of compound to inhibit nitric oxide production induced by IFN-gamma in mouse macrophages (Toxic above 10 uM). A digest of the protocol: as §1
The species entered for assay [6] is Mus musculus. As to the kind of experiment: 50 percent inhibitory concentration of compound to inhibit nitric oxide production induced by IFN-gamma in mouse macrophages (Not active below 10 uM). A digest of the protocol: as §1
The species named for assay [7] is Mus musculus. The description is as §2.
Assay [8] is filed under the species Mus musculus. As to the kind of experiment: 50 percent inhibitory concentration of compound to inhibit nitric oxide production induced by IFN-uM). A digest of the protocol: as §1

The structures appear in SMILES notation.

In general, IC50 refers to the concentration needed to halve the response being measured. Consider `C[C@@H]1CC[C@]2(C(=O)O)CC[C@]3(C)C(=CC[C@@H]4[C@@]5(C)C=C(C#N)C(=O)C(C)(C)[C@@H]5CC[C@]43C)C2[C@H]1C` (some centres undefined), for which, in the assay listed under Mus musculus [1], the IC50 was found to be 6.2 µM.
On to `CC1(C)CC[C@]2(C(=O)O)CC[C@]3(C)C(=CC[C@@H]4[C@@]5(C)C=C(C=O)C(=O)C(C)(C)[C@@H]5CC[C@]43C)C2C1` (some centres undefined), for which the IC50 entry in the assay filed under Mus musculus [2] and in the assay listed under Mus musculus [3] was “Not active below 1 uM” in each case.
`COC(=O)[C@]12CCC(C)(C)CC1C1=CC[C@@H]3[C@@]4(C)C=CC(=O)C=C4CC[C@@]3(C)[C@]1(C)CC2` (some centres undefined): the IC50 in the assay listed under Mus musculus [1] is over 40 µM.
What is called Inhibition is the drop in the measured response relative to a control, in per cent. On to `C[C@@H]1CC[C@]2(C(=O)O)CC[C@]3(C)C(=CC[C@@H]4[C@@]5(C)C=CC(=O)C(C)(C)[C@@H]5CC[C@]43C)C2[C@H]1C` (some centres undefined), for which the IC50 in the assay filed under Mus musculus [1] was determined as 13 µM. This molecule yielded an Inhibition in the assay listed under Mus musculus [4] of 41%.
In turn, `COC(=O)[C@]12CC[C@@H](C)[C@H](C)C1C1=CC[C@@H]3[C@@]4(C)C=C(C#N)C(=O)C(C)(C)[C@@H]4CC[C@@]3(C)[C@]1(C)CC2` (some centres undefined) yielded an IC50 in the assay listed under Mus musculus [1] of 5.1 µM.
On the same count and under the same terms, the value for `CC1(C)CC[C@]2(C(=O)O)CC[C@]3(C)C(=CC[C@@H]4[C@@]5(C)C=CC(=O)C=C5CC[C@]43C)C2C1` (some centres undefined) was 13 µM.
Turning to `C[C@@H]1CCC2(C(=O)O)CC[C@]3(C)C(=CC[C@@H]4[C@@]5(C)CC[C@H](O)C(C)(C)[C@@H]5CC[C@]43C)C2[C@H]1C` (some centres undefined), the IC50 result in the assay filed under Mus musculus [5] and in the assay filed under Mus musculus [6] was “Not active below 10 uM” throughout. The Inhibition in the assay filed under Mus musculus [4] came out at 0%.
In turn, `COC(=O)C12CCC(C)(C)CC1C1=CC[C@@H]3[C@@]4(C)C=CC(=O)C(C)(C)[C@@H]4CC[C@@]3(C)[C@]1(C)CC2` (some centres undefined) returned an IC50 in the assay listed under Mus musculus [1] of 31 µM. In the assay listed under Mus musculus [4], this molecule displayed an Inhibition of 19%.
Take `CC(=O)OC[C@]12CCC(C)(C)CC1C(=O)[C@](C)([C@]1(C)CC[C@H]3C(C)(C)[C@@H](OC(C)=O)CC[C@]3(C)[C@H]1CC=O)CC2` (some centres undefined): the Inhibition in the assay filed under Mus musculus [7] is 52%.
Take `COC(=O)[C@]12CCC(C)(C)CC1C1=CC[C@@H]3[C@@]4(C)C=C(C=O)C(=O)C(C)(C)[C@@H]4CC[C@@]3(C)[C@]1(C)CC2` (some centres undefined): the IC50 entry in the assay listed under Mus musculus [8] and in the assay listed under Mus musculus [3] was “Not active below 1 uM” throughout.
With `COC(=O)[C@]12CCC(C)(C)C[C@H]1C1=CC[C@@H]3[C@@]4(C)CC[C@H](O)C(C)(C)[C@@H]4CC[C@@]3(C)[C@]1(C)CC2` [METHYL OLEANOLATE], the Inhibition in the assay listed under Mus musculus [4] is reported as 0%.
`CC1(C)CC[C@]2(C(=O)O)CC[C@]3(C)C(=CC[C@@H]4[C@@]5(C)CC[C@H](O)C(C)(C)[C@@H]5CC[C@]43C)[C@@H]2C1` [OLEANOLIC_ACID] returned an Inhibition in the assay listed under Mus musculus [4] of 38%.
`CC1(C)CC[C@]2(C(=O)O)CC[C@]3(C)C(=CC[C@@H]4[C@@]5(C)CCC(=O)C(C)(C)[C@@H]5CC[C@]43C)[C@@H]2C1` [OLEANONIC ACID]: the Inhibition in the assay listed under Mus musculus [4] is 16%.
